This note sets out measurements from ChEMBL document CHEMBL4014310, “Selective IKur Inhibitors for the Potential Treatment of Atrial Fibrillation: Optimization of the Phenyl Quinazoline Series Leading to Clinical Candidate 5-[5-Phenyl-4-(pyridin-2-ylmethylamino)quinazolin-2-yl]pyridine-3-sulfonamide” (J Med Chem, 2017).

Series [1] can be described thus: Ratio of drug level in Sprague-Dawley rat brain to plasma at 3 mg/kg, iv administered as 10 mins infusion by LC-MS/MS analysis. The format is ADME, organism-based. To be noted: brain and plasma, read-out: BPR.
The nature of series [2]: Protein binding in rat plasma. To be noted: read-out: PPB. The format is ADME, cell-free.
The nature of series [3]: Protein binding in human plasma. Format: ADME, cell-free. The conditions noted are these: read-out: PPB.
The target in series [4] is T1, Potassium voltage-gated channel subfamily A member 5 (Homo sapiens, UniProt P22460). The series can be described thus: Inhibition of recombinant human Kv1.5 expressed in mouse L929 cells by patch clamp assay. The format is cell-based. The method, boiled down:
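Whole-cell patch clamp of IKur current in mouse L-929 cells transfected with human KV1.5 and stably expressing the channel.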
On the technique in general: In patch-clamp work, channel activity is measured electrically.

Series [5] deals with T1, Potassium voltage-gated channel subfamily A member 5. The conditions noted are these: at 0.3 µM.
Series [6] can be described thus: Solubility of the compound in pH 1 to 8 solution using crystalline form. The format is physicochemical.
A further series concerns Plasma. The series can be described thus: Drug uptake in monkey famotidine model plasma. The format is ADME, cell-free, Macaca mulatta. The conditions noted are these: rhesus monkey.
Series [7] is described as follows: Prodrug conversion in monkey famotidine model assessed as 5-[5-phenyl-4-(pyridin-2-ylmethylamino)-quinazolin-2-yl]pyridine-3-sulfonamide formation in intestinal brush border. The format is ADME, Macaca mulatta. The conditions noted are these: rhesus monkey, in vivo.
Series [8] has as its target T2, hERG (KCNH2) (Homo sapiens, UniProt Q12809). The series can be described thus: Inhibition of human ERG expressed in HEK293 cells at 10 uM by patch clamp method relative to control. The format is cell-based. The conditions noted are these: HEK293 cells expressing human ERG.
Series [9] deals with T3, Voltage-gated inwardly rectifying potassium channel KCNH2 (Homo sapiens, UniProt Q12809). The series can be described thus: Inhibition of human ERG expressed in HEK293 cells by patch clamp method. Format: cell-based.
T3 sequence (Q12809 whole entry): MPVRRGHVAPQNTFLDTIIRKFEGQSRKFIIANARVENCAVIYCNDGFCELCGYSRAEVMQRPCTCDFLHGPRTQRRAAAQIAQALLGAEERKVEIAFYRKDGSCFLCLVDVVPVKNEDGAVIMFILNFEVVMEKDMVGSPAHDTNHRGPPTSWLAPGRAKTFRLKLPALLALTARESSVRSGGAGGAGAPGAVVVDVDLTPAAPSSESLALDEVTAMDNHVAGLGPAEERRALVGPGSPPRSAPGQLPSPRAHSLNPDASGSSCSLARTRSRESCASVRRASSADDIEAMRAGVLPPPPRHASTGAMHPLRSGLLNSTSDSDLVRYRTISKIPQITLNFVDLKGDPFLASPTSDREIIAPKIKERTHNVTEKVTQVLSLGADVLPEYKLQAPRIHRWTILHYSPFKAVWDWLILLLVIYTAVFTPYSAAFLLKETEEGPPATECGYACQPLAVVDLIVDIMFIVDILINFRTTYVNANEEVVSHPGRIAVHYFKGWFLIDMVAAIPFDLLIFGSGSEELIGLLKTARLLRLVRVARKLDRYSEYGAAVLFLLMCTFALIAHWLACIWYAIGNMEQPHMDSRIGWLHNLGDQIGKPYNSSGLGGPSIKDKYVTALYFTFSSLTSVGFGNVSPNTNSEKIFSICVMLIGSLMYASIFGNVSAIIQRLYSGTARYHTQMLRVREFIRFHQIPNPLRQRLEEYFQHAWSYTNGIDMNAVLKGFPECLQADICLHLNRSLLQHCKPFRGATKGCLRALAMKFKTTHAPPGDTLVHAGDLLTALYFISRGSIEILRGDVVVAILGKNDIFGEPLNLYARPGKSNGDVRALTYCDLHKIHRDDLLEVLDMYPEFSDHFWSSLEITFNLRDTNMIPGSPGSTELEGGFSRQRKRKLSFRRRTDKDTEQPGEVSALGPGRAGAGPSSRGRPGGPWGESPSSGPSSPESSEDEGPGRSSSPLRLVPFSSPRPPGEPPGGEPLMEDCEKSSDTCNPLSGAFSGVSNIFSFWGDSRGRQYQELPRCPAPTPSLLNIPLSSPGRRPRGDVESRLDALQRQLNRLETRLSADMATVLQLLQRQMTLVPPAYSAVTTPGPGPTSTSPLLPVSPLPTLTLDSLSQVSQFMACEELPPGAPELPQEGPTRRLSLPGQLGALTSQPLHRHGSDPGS
For series [10], the target named is T2, hERG (KCNH2). In words: Inhibition of human ERG expressed in HEK293 cells at 1 uM by patch clamp method relative to control. The conditions noted are these: HEK293 cells expressing human ERG. Format: cell-based.
Series [11] in a line: Stability in human liver microsomes assessed as compound remaining in presence of NADPH after 10 mins. Format: ADME, microsome. To be noted: read-out: Stability.
Series [12] has as its target T3, Voltage-gated inwardly rectifying potassium channel KCNH2. In words: Inhibition of human ERG expressed in HEK293 cells by flux assay.
Series [13] can be described thus: Solubility of the compound in ethanol/propylene glycol/PEG-400. Format: physicochemical.

T1 sequence (P22460 whole entry): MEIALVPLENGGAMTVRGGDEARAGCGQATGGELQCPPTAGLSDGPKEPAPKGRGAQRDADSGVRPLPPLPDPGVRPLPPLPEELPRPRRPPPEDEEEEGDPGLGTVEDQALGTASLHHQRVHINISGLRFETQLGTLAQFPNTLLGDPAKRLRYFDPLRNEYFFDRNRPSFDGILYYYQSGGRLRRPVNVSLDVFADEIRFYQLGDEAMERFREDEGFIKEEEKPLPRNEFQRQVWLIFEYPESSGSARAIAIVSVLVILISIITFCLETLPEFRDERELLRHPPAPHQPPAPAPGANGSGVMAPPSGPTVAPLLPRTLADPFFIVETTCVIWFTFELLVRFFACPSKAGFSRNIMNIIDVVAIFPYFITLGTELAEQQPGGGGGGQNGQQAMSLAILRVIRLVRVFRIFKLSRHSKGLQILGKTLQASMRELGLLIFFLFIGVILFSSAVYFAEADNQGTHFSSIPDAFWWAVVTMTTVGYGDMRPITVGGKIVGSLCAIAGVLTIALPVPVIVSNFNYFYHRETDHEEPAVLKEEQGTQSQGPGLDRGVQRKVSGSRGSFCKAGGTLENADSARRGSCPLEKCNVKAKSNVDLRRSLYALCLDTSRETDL
T2 sequence (Q12809 whole entry): as the sequence (Q12809 whole entry) above

The term IC50 denotes the concentration that inhibits the measured activity by half. Consider `O=S(=O)(c1cccc(Nc2nc(-c3cncnc3)nc3cccc(-c4ccccc4)c23)c1)N1CCOCC1`, for which the Kp at 10 min in series [1] worked out at 2.4. Further, the fraction unbound in series [2] and in [3] was less than 0.005 each time. The 50% inhibitory concentration (IC50) in [4] worked out at 0.08 µM.
Usually inhibition stands for the drop in the measured response relative to a control, in per cent. In the case of `NC(=O)Nc1ccc(-c2nc(NCc3ccccn3)c3c(-c4ccccc4)cccc3n2)cn1`, the Kp at 10 min in series [1] amounted to 1. For the same compound, the fraction unbound in [2] and in series [3] was less than 0.005 in each case. Besides, the inhibition in [5] amounted to 79%.
Regarding `O=P(O)(O)NS(=O)(=O)c1cncc(-c2nc(NCc3ccccn3)c3c(-c4ccccc4)cccc3n2)c1`, the solubility result in [6] was “Soluble”. Further, in the series on Plasma, the Drug uptake result is listed as “Not Active”. Also, the Drug metabolism entry in [7] was “Metabolite_Detected”.
Take `CS(=O)(=O)Nc1cncc(-c2nc(NCc3ccccn3)c3c(-c4ccccc4)cccc3n2)c1`: in [1], the Kp at 10 min came out at 0.07. Moreover, the fraction unbound in series [2] and in [3] was less than 0.005 each time. On hERG (KCNH2) [8], this compound showed an inhibition at 10 µM of 94%. In addition, in [5], the inhibition was 87%.
`NS(=O)(=O)c1ccncc1-c1nc(NCc2ccccn2)c2c(-c3ccccc3)cccc2n1` returned an inhibition in series [5] of 48%.
On to `NC(=O)c1ccc(-c2cccc3nc(-c4cncnc4)nc(NCc4ccccn4)c23)cc1`, for which the Kp at 10 min in series [1] was found to be 0.2. The fraction unbound in series [2] and in series [3] was less than 0.01 each time. This compound also had an IC50 in series [9] of 1.3 µM.
On to `NC(=O)c1cncc(-c2nc(NCc3ccccn3)c3c(-c4ccccc4)cccc3n2)c1`, for which the Kp at 10 min in [1] worked out at 0.3. For the same compound, the fraction unbound in series [2] and in [3] was less than 0.005 each time. The same compound came in with an inhibition at 1 µM against hERG (KCNH2) [10] of 26%. The inhibition in series [5] came out at 89%.
Regarding `O=c1ccc(-c2nc(NCc3ccccn3)c3c(-c4ccccc4)cccc3n2)c[nH]1`, the Kp at 10 min in series [1] is 1. Besides, the concentration for half-maximal inhibition (IC50) in series [9] amounted to 0.5 µM.
Regarding `NS(=O)(=O)c1ccc(CCNc2nc(Cl)nc3cccc(-c4ccccc4)c23)cc1`, the Kp at 10 min in series [1] was determined as 0.6. Besides, the remaining at 10 min in series [11] is 68%. Also, the inhibition in series [5] was 73%.
Turning to `Nc1ncc(-c2nc(NCc3ccccn3)c3c(-c4ccccc4)cccc3n2)cn1`, the Kp at 10 min in [1] was determined as 3. Also, the fraction unbound in series [2] and in series [3] was less than 0.005 each time. In series [9], half-maximal inhibition (IC50) required 80 µM. Moreover, the inhibition in series [5] is 95%.
For `NC(=O)c1ccc(-c2nc(NCc3ccccn3)c3c(-c4ccccc4)cccc3n2)cn1`, the Kp at 10 min in series [1] worked out at 3. The fraction unbound in series [2] and in [3] was less than 0.01 in each case. The half-inhibitory concentration (IC50) in series [9] came to 4.6 µM; in series [4], 0.1 µM.
`COc1ncc(-c2nc(NCc3ccccn3)c3c(-c4ccccc4)cccc3n2)cn1`: the Kp at 10 min in series [1] worked out at 2.5.
With `CN(C)c1ccc(-c2cccc3nc(-c4cncnc4)nc(NCc4ccccn4)c23)cc1`, in [11], the remaining at 10 min is less than 3%. Also, the IC50 in series [12] was more than 80 µM; in series [4] it was 0.33 µM.
In series [5], `NS(=O)(=O)c1cccc(-c2nc(NCc3ccccn3)c3c(-c4ccccc4)cccc3n2)n1` yielded an inhibition of 87%.
With `CC(=O)Nc1ccc(-c2nc(NCc3ccccn3)c3c(-c4ccccc4)cccc3n2)cn1`, in series [1], the Kp at 10 min was 2. The fraction unbound in series [2] and in [3] was less than 0.005 in each case. This compound registered an inhibition in series [5] of 80%.
Compound `NS(=O)(=O)c1ccc(CCNc2nc(-c3cncnc3)nc3cccc(-c4ccccc4)c23)cc1` gave an IC50 in series [12] of 5.6 µM. The inhibition in [5] worked out at 15%.
As for `N#Cc1ncc(-c2nc(NCc3ccccn3)c3c(-c4ccccc4)cccc3n2)cn1`, in series [1], the Kp at 10 min came out at 3. The inhibition in series [5] stood at 64%.
`O=S(=O)(c1cccc(Nc2nc(Cl)nc3cccc(-c4ccccc4)c23)c1)N1CCOCC1`: the Kp at 10 min in series [1] came out at 3. The half-inhibitory concentration (IC50) in [4] was 0.21 µM.
For `NS(=O)(=O)c1ccc(-c2nc(NCc3ccccn3)c3c(-c4ccccc4)cccc3n2)cn1`, the Kp at 10 min in series [1] is 0.4. In addition, the fraction unbound in series [2] and in series [3] was less than 0.005 throughout. The compound also came in with an inhibition in [5] of 92%.
Turning to `c1ccc(-c2cccc3nc(-c4cncnc4)nc(NCc4ccccn4)c23)cc1`, in series [1], the Kp at 10 min was found to be 2.8.
`O=C(NCC(F)(F)F)c1ccc(-c2cccc3nc(-c4cncnc4)nc(NCc4ccccn4)c23)cc1`: the Kp at 10 min in series [1] came to 0.3. The fraction unbound in series [2] and in [3] was less than 0.005 throughout. In series [9], this compound displayed a 50% inhibitory concentration (IC50) of 4.9 µM. Also, in [5], the inhibition was 2%.
`NS(=O)(=O)Nc1cncc(-c2nc(NCc3ccccn3)c3c(-c4ccccc4)cccc3n2)c1`: the Kp at 10 min in series [1] was found to be 0.04. In addition, in [13], the solubility entry is recorded as “Insoluble”. The fraction unbound in series [2] and in series [3] was less than 0.005 each time. Moreover, in series [9], 0.8 µM corresponded to half-maximal inhibition (IC50). In series [5], this compound displayed an inhibition of 99%.
As to `NC(=O)Nc1cncc(-c2nc(NCc3ccccn3)c3c(-c4ccccc4)cccc3n2)c1`, the Kp at 10 min in series [1] was 0.04. Also, the solubility entry in series [13] is “Insoluble”. Further, the fraction unbound in [2] and in [3] was less than 0.005 each time. The inhibition in series [5] came to 91%.
As for `c1ccc(CNc2nc(-c3cncnc3)nc3cccc(-c4cccc(N5CCOCC5)c4)c23)nc1`, in [1], the Kp at 10 min is 0.3. This compound also yielded an inhibition in series [5] of 50%.
For the compound `CC(=O)Nc1cncc(-c2nc(NCc3ccccn3)c3c(-c4ccccc4)cccc3n2)c1`, the Kp at 10 min in [1] was 0.08. Besides, the fraction unbound in series [2] and in series [3] was less than 0.005 in each case. The IC50 amounted to 2 µM in series [9] and 0.1 µM in series [4].
